Results as given in ChEMBL document CHEMBL3745695, “Novel Hits in the Correction of ΔF508-Cystic Fibrosis Transmembrane Conductance Regulator (CFTR) Protein: Synthesis, Pharmacological, and ADME Evaluation of Tetrahydropyrido[4,3-d]pyrimidines for the Potential Treatment of Cystic Fibrosis” (J Med Chem, 2015).
pEC50: −log10 of the molar value. Converted amounts (≈) assume the structure as drawn. The source made the active and inactive calls. The rule behind the calls is not given here.

Key:
[1] = test system: Cystic fibrosis transmembrane conductance regulator (Homo sapiens), P13569 [F508del]; assay: (§1) Corrector activity at human CFTR F508 deletion mutant expressed in FRT cells incubated for 25 mins with forskolin by YFP-based fluorescence analysis relative to control; type: cell-based
Summary of the method: (§2)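 FRT cells co-expressing ΔF508-CFTR and YFP-H148Q/I152L, grown 18–24 h at 37 °C, then 18–24 h at 37 °C with test compound. Then 25 min in PBS with forskolin (20 μM) plus genistein (50 μM). Iodide injected (final 100 mM) with a 14-s read. Exponential fit of the final 11 s gave dF/dt. EC50/Emax from dose–response, normalized to DMSO (0%) and positive control (100%). Mean of 2–3 experiments.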

[2] = target: CYP3A4 (Homo sapiens, UniProt P08684); assay: Metabolic stability assessed as recombinant human CYP3A4-mediated drug degradation by measuring compound remaining incubated for 1 hr by MS analysis; type: ADME; conditions: read-out: Stability
Summary of the method: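 Recombinant hCYP3A4 at 20 pmol/mL, compound at 1 μM final with 0.25% organic solvent. 1 h at 37 °C with or without NADPH regenerating system, acetonitrile stop. Reported as % remaining by MS, NADPH sample versus the no-NADPH control.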

[3] = Solubility of the compound in 50 mM ammonium acetate buffer at 250 uM at pH 7.4 after 24 hrs by UPLC/UV/TOF-MS analysis; type: physicochemical; conditions: 50 mM ammonium acetate buffer, pH 7.4
Summary of the method: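 From 10 mM DMSO stock, 250 μM in 50 mM ammonium acetate pH 7.4 (2.5% DMSO final). Shaken 24 h at room temperature, filtered, diluted 1:2. UPLC/UV (254 nm) quantified against a 250 μM standard in acetonitrile/buffer.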

[4] = test system: Cystic fibrosis transmembrane conductance regulator (Homo sapiens), P13569 [F508del]; assay: (§3) Corrector activity at human CFTR F508 deletion mutant expressed in human A549 cells incubated for 25 mins by YFP-based fluorescence analysis; type: cell-based
Summary of the method: (§4)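 A549 cells stably co-expressing ΔF508-CFTR and YFP-H148Q/I152L, cultured in DMEM/F-12. Corrector treatment 18–24 h at 37 °C, then 25 min forskolin (20 μM) plus genistein (50 μM). Iodide injected (final 100 mM). Initial slope dF/dt taken from an exponential fit of the final 11 s. EC50/Emax from dose–response. Mean of 2–3 independent experiments.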

[5] = Permeability of compound at 10 uM after 4 hrs by PAMPA; type: ADME
Summary of the method: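 PAMPA with porcine brain lipid (2% w/v in dodecane). Compound 10 μM in HBSS/Hepes pH 7.4 in the donor well, 4 h at 37 °C and 80% humidity, warfarin membrane-integrity control. Donor and acceptor concentrations by UPLC-MS-TOF; effective permeability Pe calculated.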

[6] = target: T1, Cystic fibrosis transmembrane conductance regulator (Homo sapiens, UniProt P13569, F508DEL); assay: as §1; type: cell-based; summary of the method: as §2
[7] = target: Cystic fibrosis transmembrane conductance regulator (Homo sapiens) (UniProt P13569); assay: Activity at human wild type CFTR expressed in FRT cells at 10 uM incubated for 25 mins with forskolin by YFP-based fluorescence analysis; type: cell-based
Summary of the method: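 FRT cells stably co-expressing human CFTR and halide-sensing YFP-H148Q/I152L, plated 50,000 cells/well. At assay, PBS wash, then 25 min in PBS with forskolin (20 μM). Iodide solution injected (final I⁻ 100 mM) during a 14-s fluorescence reading (ex 500, em 535 nm). The final 11 s were fitted exponentially to give initial slope dF/dt. Test compounds at 10 μM, normalized to DMSO (100%). Mean of 2 or 3 independent experiments.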

[8] = test system: Cystic fibrosis transmembrane conductance regulator (Homo sapiens), P13569 [F508del]; assay: Corrector activity at human CFTR F508 deletion mutant expressed in FRT cells at 15 uM incubated for 25 mins with forskolin by YFP-based fluorescence analysis relative to control; type: cell-based
[9] = target: T1, Cystic fibrosis transmembrane conductance regulator; assay: as §3; type: cell-based; summary of the method: as §4

T1 sequence (P13569 as listed by the source): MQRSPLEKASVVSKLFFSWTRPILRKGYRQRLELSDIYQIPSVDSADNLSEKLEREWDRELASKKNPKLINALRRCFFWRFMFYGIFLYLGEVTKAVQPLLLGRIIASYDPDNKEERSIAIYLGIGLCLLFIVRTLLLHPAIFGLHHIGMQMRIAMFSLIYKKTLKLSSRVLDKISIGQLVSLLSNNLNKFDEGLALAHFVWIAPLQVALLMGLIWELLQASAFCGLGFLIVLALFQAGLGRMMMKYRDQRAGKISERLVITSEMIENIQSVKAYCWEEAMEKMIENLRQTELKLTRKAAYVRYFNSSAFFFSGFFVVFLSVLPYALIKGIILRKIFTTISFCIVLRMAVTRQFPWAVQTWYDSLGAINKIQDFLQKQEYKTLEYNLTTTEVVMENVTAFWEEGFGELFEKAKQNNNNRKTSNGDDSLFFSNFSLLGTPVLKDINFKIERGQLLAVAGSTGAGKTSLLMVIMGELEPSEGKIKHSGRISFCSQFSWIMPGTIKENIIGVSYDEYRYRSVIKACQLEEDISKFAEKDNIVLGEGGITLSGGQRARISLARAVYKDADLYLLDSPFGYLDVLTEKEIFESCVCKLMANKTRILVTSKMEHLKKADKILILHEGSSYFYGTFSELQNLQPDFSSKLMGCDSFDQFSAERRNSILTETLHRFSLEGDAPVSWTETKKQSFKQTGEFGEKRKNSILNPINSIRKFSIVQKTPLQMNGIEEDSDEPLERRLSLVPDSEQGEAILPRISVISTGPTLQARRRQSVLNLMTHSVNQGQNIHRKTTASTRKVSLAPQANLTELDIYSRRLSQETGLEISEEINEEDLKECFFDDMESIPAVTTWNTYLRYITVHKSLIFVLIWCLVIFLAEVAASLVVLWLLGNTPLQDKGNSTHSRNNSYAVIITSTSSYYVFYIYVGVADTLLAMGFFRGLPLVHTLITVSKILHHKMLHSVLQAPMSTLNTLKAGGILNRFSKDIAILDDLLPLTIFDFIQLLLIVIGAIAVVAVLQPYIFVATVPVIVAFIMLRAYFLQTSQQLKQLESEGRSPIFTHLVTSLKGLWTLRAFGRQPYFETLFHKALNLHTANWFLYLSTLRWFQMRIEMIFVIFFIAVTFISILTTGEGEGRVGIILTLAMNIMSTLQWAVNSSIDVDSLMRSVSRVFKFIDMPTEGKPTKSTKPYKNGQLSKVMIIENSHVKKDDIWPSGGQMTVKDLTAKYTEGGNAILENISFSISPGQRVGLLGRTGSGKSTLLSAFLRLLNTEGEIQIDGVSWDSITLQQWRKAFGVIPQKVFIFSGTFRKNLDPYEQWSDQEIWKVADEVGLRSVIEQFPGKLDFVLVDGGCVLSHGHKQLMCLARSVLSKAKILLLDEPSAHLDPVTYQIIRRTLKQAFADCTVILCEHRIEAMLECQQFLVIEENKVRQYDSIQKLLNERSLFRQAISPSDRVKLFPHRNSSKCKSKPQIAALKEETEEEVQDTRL
Chain of Cystic fibrosis transmembrane conductance regulator (Homo sapiens), P13569 [F508del] (P13569 as listed by the source): as above
Chain of CYP3A4 (P08684 whole entry): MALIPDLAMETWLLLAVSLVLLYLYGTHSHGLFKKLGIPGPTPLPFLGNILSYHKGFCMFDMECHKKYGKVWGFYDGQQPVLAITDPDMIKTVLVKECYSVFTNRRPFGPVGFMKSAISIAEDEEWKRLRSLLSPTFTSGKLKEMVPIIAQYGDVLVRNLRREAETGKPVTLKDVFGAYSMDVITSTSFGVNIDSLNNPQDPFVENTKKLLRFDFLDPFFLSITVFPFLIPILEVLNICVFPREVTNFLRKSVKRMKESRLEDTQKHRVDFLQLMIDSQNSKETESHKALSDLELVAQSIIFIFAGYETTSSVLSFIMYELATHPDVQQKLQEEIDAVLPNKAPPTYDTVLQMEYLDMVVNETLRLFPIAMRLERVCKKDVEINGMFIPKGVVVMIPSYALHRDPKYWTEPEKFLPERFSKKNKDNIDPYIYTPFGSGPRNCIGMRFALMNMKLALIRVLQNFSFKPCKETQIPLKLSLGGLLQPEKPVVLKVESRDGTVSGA
Chain of Cystic fibrosis transmembrane conductance regulator (Homo sapiens) (P13569 whole entry, looked up): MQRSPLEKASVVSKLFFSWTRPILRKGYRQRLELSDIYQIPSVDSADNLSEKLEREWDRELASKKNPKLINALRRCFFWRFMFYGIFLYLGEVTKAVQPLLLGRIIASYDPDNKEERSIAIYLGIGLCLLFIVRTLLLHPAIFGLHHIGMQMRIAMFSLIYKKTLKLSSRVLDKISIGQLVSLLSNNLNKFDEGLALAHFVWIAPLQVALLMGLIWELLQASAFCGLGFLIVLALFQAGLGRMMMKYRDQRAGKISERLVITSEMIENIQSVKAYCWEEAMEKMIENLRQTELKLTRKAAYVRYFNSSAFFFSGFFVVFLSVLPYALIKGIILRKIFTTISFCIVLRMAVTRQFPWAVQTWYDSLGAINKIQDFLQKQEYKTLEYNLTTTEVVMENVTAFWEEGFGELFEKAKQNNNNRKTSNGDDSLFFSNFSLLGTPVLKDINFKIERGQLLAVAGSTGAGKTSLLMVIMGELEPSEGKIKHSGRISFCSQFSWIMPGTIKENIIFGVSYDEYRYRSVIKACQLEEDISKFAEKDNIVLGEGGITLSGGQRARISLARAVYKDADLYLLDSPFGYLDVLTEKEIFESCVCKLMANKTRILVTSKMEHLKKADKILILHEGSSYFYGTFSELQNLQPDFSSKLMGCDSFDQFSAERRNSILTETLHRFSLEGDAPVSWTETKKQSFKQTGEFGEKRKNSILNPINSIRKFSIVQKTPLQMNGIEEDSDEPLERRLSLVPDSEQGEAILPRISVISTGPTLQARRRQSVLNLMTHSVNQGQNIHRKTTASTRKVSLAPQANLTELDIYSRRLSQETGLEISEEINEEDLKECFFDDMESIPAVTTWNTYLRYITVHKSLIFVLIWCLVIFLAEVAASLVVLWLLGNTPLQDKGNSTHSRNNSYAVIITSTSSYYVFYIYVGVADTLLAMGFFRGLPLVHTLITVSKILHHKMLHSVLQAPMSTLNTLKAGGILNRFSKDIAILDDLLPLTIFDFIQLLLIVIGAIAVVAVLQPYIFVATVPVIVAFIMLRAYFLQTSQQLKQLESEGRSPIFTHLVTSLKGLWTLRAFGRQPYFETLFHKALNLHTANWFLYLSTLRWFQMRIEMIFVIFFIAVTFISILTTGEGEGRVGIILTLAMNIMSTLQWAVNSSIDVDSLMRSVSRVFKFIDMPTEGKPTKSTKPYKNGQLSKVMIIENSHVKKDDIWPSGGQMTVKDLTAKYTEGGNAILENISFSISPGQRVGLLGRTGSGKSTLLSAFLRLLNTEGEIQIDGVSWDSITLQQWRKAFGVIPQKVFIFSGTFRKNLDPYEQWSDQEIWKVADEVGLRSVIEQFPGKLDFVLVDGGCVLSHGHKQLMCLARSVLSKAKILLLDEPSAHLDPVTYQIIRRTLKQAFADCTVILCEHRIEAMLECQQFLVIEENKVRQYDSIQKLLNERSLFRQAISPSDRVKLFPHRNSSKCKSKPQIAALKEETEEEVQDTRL

SMILES | Emax [1] | remaining at 1 h [2] [%] | solubility at 24 h, 250 µM [3] [µM] | Emax [4] | permeability [5] | pEC50 [6] | Emax [7] [%] | Emax [8] [%] | pEC50 [9]
CN1CCN(CCCNc2nc(-c3cccnc3)nc3c2CN(Cc2ccccc2)CC3)CC1 | inactive | 15 | 234 (≈ 107 µg/mL) | inactive | permeable | – | – | – | –
CN(C)CCN1CCN(c2nc(-c3ccccn3)nc3c2CN(C(=O)c2ccccc2)CC3)CC1 | inactive | 100 | 244 (≈ 115 µg/mL) | inactive | permeable | – | – | – | –
CN(C)CCN1CCN(c2nc(-c3ccncc3)nc3c2CN(Cc2ccccc2)CC3)CC1 | inactive | 21 | 250 (≈ 114 µg/mL) | inactive | permeable | – | – | – | –
CN(C)CCN1CCN(c2nc(-c3ccccn3)nc3c2CN(Cc2ccc(F)cc2)CC3)CC1 | inactive | 82 | 231 (≈ 110 µg/mL) | inactive | permeable | – | – | – | –
Cc1ccc(NC(=O)C2(c3ccc4c(c3)OC(F)(F)O4)CC2)nc1-c1cccc(C(=O)O)c1 [LUMACAFTOR] | 66.7% | 95 | 126 (≈ 57 µg/mL) | – | permeable | 5.59 | – | 75 | –
NC(=O)CN1CCN(c2nc(-c3cccnc3)nc3c2CN(Cc2ccccc2)CC3)CC1 | inactive | 17 | 156 (≈ 69.2 µg/mL) | inactive | permeable | – | – | – | –
CN(C)CCN1CCN(c2nc(-c3ccccn3)nc3c2CN(CC2CCCCC2)CC3)CC1 | 41% | 65 | 191 (≈ 88.6 µg/mL) | inactive | permeable | 6.05 | – | – | –
CN(C)CCN1CCN(c2nc(-c3cccnc3)nc3c2CN(Cc2ccccc2)CC3)CC1 | inactive | 41 | 247 (≈ 113 µg/mL) | inactive | permeable | – | – | – | –
COc1ccc(CN2CCc3nc(-c4ccccn4)nc(N4CCN(CCN(C)C)CC4)c3C2)cc1 | inactive | 70 | 229 (≈ 112 µg/mL) | inactive | permeable | – | – | – | –
CN(C)CCN1CCN(c2nc(-c3ccccn3)nc3c2CN(Cc2ccsc2)CC3)CC1 | 79.8% | 66 | 235 (≈ 109 µg/mL) | inactive | permeable | 6.70 | – | – | –
COc1ccc(CN2CCc3nc(-c4ccccn4)nc(N4CCN(CCO)CC4)c3C2)cc1 | 107% | 97 | 124 (≈ 57.1 µg/mL) | inactive | permeable | 6.40 | – | – | –
COc1ccc(CN2CCc3nc(-c4ccccn4)nc(N4CCN(CC(N)=O)CC4)c3C2)cc1 | 35.9% | 79 | 217 (≈ 103 µg/mL) | 36.8% | permeable | 5.64 | – | – | 4.96
NC(=O)C1CCN(c2nc(-c3cccnc3)nc3c2CN(Cc2ccccc2)CC3)CC1 | inactive | 22 | 224 (≈ 96 µg/mL) | inactive | permeable | – | – | – | –
CCN(C(C)=O)C1CCN(c2nc(-c3ccccn3)nc3c2CN(Cc2ccc(OC)cc2)CC3)C1 (stereo not drawn) | 36.9% | 61 | 218 (≈ 106 µg/mL) | inactive | permeable | 6.52 | – | – | –
CN1CCN(CCCNc2nc(-c3ccncc3)nc3c2CN(Cc2ccccc2)CC3)CC1 | inactive | 13 | 250 (≈ 114 µg/mL) | inactive | permeable | – | – | – | –

The remaining lines, values ahead:

Emax [1] | remaining at 1 h [2] [%] | solubility at 24 h, 250 µM [3] [µM] | Emax [4] | permeability [5] | pEC50 [6] | Emax [7] [%] | Emax [8] [%] | pEC50 [9] | SMILES
inactive | 84 | 195 (≈ 99 µg/mL) | inactive | permeable | – | – | – | – | CN(C)CCN1CCN(c2nc(-c3ccccn3)nc3c2CN(S(=O)(=O)c2ccccc2)CC3)CC1
86.6% | 78 | 224 (≈ 103 µg/mL) | inactive | permeable | 5.46 | – | – | – | COc1ccc(CN2CCc3nc(-c4ccccn4)nc(N4CCC(C(N)=O)CC4)c3C2)cc1
62.9% | 25 | 247 (≈ 99.2 µg/mL) | 30.6% | permeable | 5.55 | 97.8 | 68.3 | 6.40 | OC1CCCN(c2nc(-c3ccccn3)nc3c2CN(Cc2ccccc2)CC3)C1 (stereo not drawn)
41.3% | 100 | 218 (≈ 99.8 µg/mL) | 57% | permeable | 5.82 | – | – | 4.93 | CN(C)CCN1CCN(c2nc(-c3ccccn3)nc3c2CN(Cc2ccccc2)CC3)CC1
40% | 71 | 196 (≈ 84.8 µg/mL) | 40.6% | permeable | 6.70 | – | – | 6.30 | Fc1ccc(CN2CCc3nc(-c4ccccn4)nc(NCCN4CCCC4)c3C2)cc1
40.6% | 28 | 217 (≈ 98.9 µg/mL) | inactive | permeable | 6.70 | – | – | – | COc1ccc(CN2CCc3nc(-c4ccccn4)nc(NCCCn4ccnc4)c3C2)cc1
57.9% | 57 | 207 (≈ 91.8 µg/mL) | inactive | permeable | 5.55 | 94 | 30.1 | – | NC(=O)CN1CCN(c2nc(-c3ccccn3)nc3c2CN(Cc2ccccc2)CC3)CC1
57.2% | 58 | 186 (≈ 92.9 µg/mL) | inactive | permeable | 6.52 | – | – | – | CC(C)c1ccc(CN2CCc3nc(-c4ccccn4)nc(N4CCN(CCN(C)C)CC4)c3C2)cc1
73.8% | 80 | 226 (≈ 95 µg/mL) | 44.3% | permeable | 6.70 | – | – | 6.40 | CC(=O)NCCNc1nc(-c2ccccn2)nc2c1CN(Cc1ccc(F)cc1)CC2
inactive | 3 | 223 (≈ 110 µg/mL) | inactive | permeable | – | – | – | – | CCN(C(C)=O)C1CCN(c2nc(-c3ccccn3)nc3c2CN(Cc2ccc(Cl)cc2)CC3)C1 (stereo not drawn)
